Results taken from ChEMBL document CHEMBL1649483, “Molecular analysis of the gyrA and gyrB quinolone resistance-determining regions of fluoroquinolone-resistant Clostridium difficile mutants selected in vitro” (2009).

Legend:
Format in all cases: functional
Clostridioides difficile [1] = assay: Antimicrobial activity against Clostridium difficile C253d selected after 4 ug/ml of moxifloxacin by Etest method
Clostridioides difficile [2] = assay: Antimicrobial activity against Clostridium difficile CD5A harboring GyrB Ser416Ala mutant gene selected after 4 ug/ml of levofloxacin by Etest method
Clostridioides difficile [3] = assay: Antimicrobial activity against Clostridium difficile C253e selected after 4 ug/ml of moxifloxacin by Etest method
Clostridioides difficile [4] = assay: Antimicrobial activity against Clostridium difficile A422D harboring GyrB Leu451Phe mutant gene selected after 8 ug/ml of levofloxacin by Etest method
Method in brief: (§1)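 Stable in vitro-selected mutant tested for gatifloxacin susceptibility by Etest, per the manufacturer's instructions, with an 8 μg/ml breakpoint. For selection, the parent was grown in antibiotic-free brain heart infusion (BHI) for 24 h at 35°C under anaerobic conditions. […] Later steps used double the MIC. Stability was confirmed by three subcultures.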

Clostridioides difficile [5] = assay: Antimicrobial activity against Clostridium difficile CD5D harboring GyrB Ser416Ala mutant gene selected after 8 ug/ml of levofloxacin by Etest method
Clostridioides difficile [6] = assay: Antimicrobial activity against Clostridium difficile A422G harboring GyrA Thr82Ile and GyrB Leu451Phe mutant genes selected after 8 ug/ml of levofloxacin by Etest method; method in brief: as §1
Clostridioides difficile [7] = assay: Antimicrobial activity against Clostridium difficile CD5f harboring GyrB Ser416Ala mutant gene selected after 4 ug/ml of moxifloxacin by Etest method
Clostridioides difficile [8] = assay: Antimicrobial activity against Clostridium difficile BI2E harboring GyrB Glu466Lys mutant gene selected after 8 ug/ml of levofloxacin by Etest method; method in brief: as §1
Clostridioides difficile [9] = assay: Antimicrobial activity against Clostridium difficile CD5a harboring GyrB Ser416Ala mutant gene selected after 2 ug/ml of moxifloxacin by Etest method
Clostridioides difficile [10] = assay: Antimicrobial activity against Clostridium difficile CD5h harboring GyrA Ala92Glu and GyrB Ser416Ala mutant genes selected after 8 ug/ml of moxifloxacin by Etest method
Clostridioides difficile [11] = assay: Antimicrobial activity against Clostridium difficile CD5b harboring GyrB Ser416Ala mutant gene selected after 2 ug/ml of moxifloxacin by Etest method
Clostridioides difficile [12] = assay: Antimicrobial activity against Clostridium difficile 630g harboring GyrB […] mutant gene selected after 8 ug/ml of moxifloxacin by Etest method; method in brief: as §1
Clostridioides difficile [13] = assay: Antimicrobial activity against Clostridium difficile 630c selected after 2 ug/ml of moxifloxacin by Etest method; method in brief: as §1
Clostridioides difficile [14] = assay: Antimicrobial activity against Clostridium difficile A422C selected after 4 ug/ml of levofloxacin by Etest method; method in brief: as §1
Clostridioides difficile [15] = assay: Antimicrobial activity against Clostridium difficile C253i harboring GyrA Ala118Ser mutant gene selected after 8 ug/ml of moxifloxacin by Etest method
Clostridioides difficile [16] = assay: Antimicrobial activity against Clostridium difficile BI2D harboring GyrB Glu466Lys mutant gene selected after 8 ug/ml of levofloxacin by Etest method; method in brief: as §1
Clostridioides difficile [17] = assay: Antimicrobial activity against Clostridium difficile 630D harboring GyrA Ala118Val mutant gene selected after 8 ug/ml of levofloxacin by Etest method; method in brief: as §1
Clostridioides difficile [18] = assay: Antimicrobial activity against Clostridium difficile C253h harboring GyrA Ala118Ser mutant gene selected after 8 ug/ml of moxifloxacin by agar dilution method
Clostridioides difficile [19] = assay: Antimicrobial activity against Clostridium difficile C253E selected after 8 ug/ml of levofloxacin by agar dilution method
Clostridioides difficile [20] = assay: Antimicrobial activity against Clostridium difficile CD5h harboring GyrA Ala118Ser, Thr82Ala and GyrB Ser416Ala mutant genes selected after 8 ug/ml of moxifloxacin by agar dilution method
Clostridioides difficile [21] = assay: Antimicrobial activity against Clostridium difficile CD5f harboring GyrB Ser416Ala mutant gene selected after 4 ug/ml of moxifloxacin by agar dilution method
Clostridioides difficile [22] = assay: Antimicrobial activity against Clostridium difficile A422g harboring GyrA Asp81Asn mutant gene selected after 8 ug/ml of moxifloxacin by agar dilution method
Clostridioides difficile [23] = assay: Antimicrobial activity against Clostridium difficile C253d selected after 4 ug/ml of moxifloxacin by agar dilution method
Clostridioides difficile [24] = assay: Antimicrobial activity against Clostridium difficile BI2d harboring GyrB Arg447Lys and Asp426Asn mutant gene selected after 32 ug/ml of moxifloxacin by agar dilution method
Clostridioides difficile [25] = assay: Antimicrobial activity against Clostridium difficile A422d selected after 4 ug/ml of moxifloxacin by agar dilution method
Clostridioides difficile [26] = assay: Antimicrobial activity against Clostridium difficile CD5B harboring GyrB Ser416Ala mutant gene selected after 4 ug/ml of levofloxacin by agar dilution method
Clostridioides difficile [27] = assay: Antimicrobial activity against Clostridium difficile BI2 by agar dilution method
Clostridioides difficile [28] = assay: Antimicrobial activity against Clostridium difficile CD25 expressing tcdA, tcdB gene and GyrB Ser416Ala mutant by agar dilution method
Clostridioides difficile [29] = assay: Antimicrobial activity against Clostridium difficile C253e selected after 4 ug/ml of moxifloxacin by agar dilution method
Clostridioides difficile [30] = assay: Antimicrobial activity against Clostridium difficile C253C selected after 4 ug/ml of levofloxacin by agar dilution method
Clostridioides difficile [31] = assay: Antimicrobial activity against Clostridium difficile A422E harboring GyrB Leu451Phe mutant gene selected after 8 ug/ml of levofloxacin by agar dilution method
Clostridioides difficile [32] = assay: Antimicrobial activity against Clostridium difficile 630F harboring GyrA Ala118Val mutant gene selected after 8 ug/ml of levofloxacin by agar dilution method
Clostridioides difficile [33] = assay: Antimicrobial activity against Clostridium difficile 630h harboring GyrB […] mutant gene selected after 8 ug/ml of moxifloxacin by agar dilution method
Clostridioides difficile [34] = assay: Antimicrobial activity against Clostridium difficile BI2b harboring GyrB Arg447Lys mutant gene selected after 2 ug/ml of moxifloxacin by agar dilution method
Clostridioides difficile [35] = assay: Antimicrobial activity against Clostridium difficile CD5e harboring GyrB Ser416Ala mutant gene selected after 4 ug/ml of moxifloxacin by agar dilution method
Clostridioides difficile [36] = assay: Antimicrobial activity against Clostridium difficile CD5b harboring GyrB Ser416Ala mutant gene selected after 2 ug/ml of moxifloxacin by agar dilution method
Clostridioides difficile [37] = assay: Antimicrobial activity against Clostridium difficile CD5i harboring GyrA Ala118Ser, Thr82Ala and GyrB Ser416Ala mutant genes selected after 8 ug/ml of moxifloxacin by agar dilution method
Clostridioides difficile [38] = assay: Antimicrobial activity against Clostridium difficile A422e selected after 4 ug/ml of moxifloxacin by agar dilution method
Clostridioides difficile [39] = assay: Antimicrobial activity against Clostridium difficile C253B selected after 4 ug/ml of levofloxacin by agar dilution method

## COc1c(N2CCNC(C)C2)c(F)cc2c(=O)c(C(=O)O)cn(C3CC3)c12 (centres undefined) [GATIFLOXACIN]
Clostridioides difficile [1]
  MIC: 1 µg/mL
Clostridioides difficile [2]
  MIC: 0.5 µg/mL
Clostridioides difficile [3]
  MIC: 1 µg/mL
Clostridioides difficile [4]
  MIC: 2 µg/mL
Clostridioides difficile [5]
  MIC: 2 µg/mL
Clostridioides difficile [6]
  MIC: ≥ 32 µg/mL
Clostridioides difficile [7]
  MIC: 0.75 µg/mL
Clostridioides difficile [8]
  MIC: ≥ 32 µg/mL
Clostridioides difficile [9]
  MIC: 0.75 µg/mL
Clostridioides difficile [10]
  MIC: 3 µg/mL
Clostridioides difficile [11]
  MIC: 0.75 µg/mL
Clostridioides difficile [12]
  MIC: ≥ 32 µg/mL
Clostridioides difficile [13]
  MIC: 0.75 µg/mL
Clostridioides difficile [14]
  MIC: 1 µg/mL
Clostridioides difficile [15]
  MIC: 8 µg/mL
Clostridioides difficile [16]
  MIC: ≥ 32 µg/mL
Clostridioides difficile [17]
  MIC: 3 µg/mL

## C[C@H]1COc2c(N3CCN(C)CC3)c(F)cc3c(=O)c(C(=O)O)cn1c23.C[C@H]1COc2c(N3CCN(C)CC3)c(F)cc3c(=O)c(C(=O)O)cn1c23.O [LEVOFLOXACIN]
Clostridioides difficile [18]
  MIC: 64 µg/mL
Clostridioides difficile [19]
  MIC: 2 µg/mL
Clostridioides difficile [20]
  MIC: 64 µg/mL
Clostridioides difficile [21]
  MIC: 2 µg/mL
Clostridioides difficile [22]
  MIC: 64 µg/mL
Clostridioides difficile [23]
  MIC: 4 µg/mL
Clostridioides difficile [24]
  MIC: 64 µg/mL
Clostridioides difficile [25]
  MIC: 4 µg/mL
Clostridioides difficile [26]
  MIC: 1 µg/mL
Clostridioides difficile [27]
  MIC: 2 µg/mL
Clostridioides difficile [28]
  MIC: 2 µg/mL
Clostridioides difficile [29]
  MIC: 4 µg/mL
Clostridioides difficile [30]
  MIC: 1 µg/mL
Clostridioides difficile [31]
  MIC: 2 µg/mL
Clostridioides difficile [32]
  MIC: 8 µg/mL
Clostridioides difficile [33]
  MIC: 64 µg/mL
Clostridioides difficile [34]
  MIC: 8 µg/mL
Clostridioides difficile [35]
  MIC: 2 µg/mL
Clostridioides difficile [36]
  MIC: 2 µg/mL
Clostridioides difficile [37]
  MIC: 64 µg/mL
Clostridioides difficile [38]
  MIC: 4 µg/mL
Clostridioides difficile [39]
  MIC: 1 µg/mL
